Measurements: ChEMBL document CHEMBL2176868, “7-Alkyl-3-benzylcoumarins: a versatile scaffold for the development of potent and selective cannabinoid receptor agonists and antagonists” (J Med Chem, 2012)

Legend:
[1] = target: T1, Cannabinoid receptor 2 (Homo sapiens, UniProt P34972); test: Displacement of [3H]CP55,940 from human CB2 receptor expressed in CHO cells after 2 hrs by liquid scintillation counter; type: cell-based
[2] = target: T2, Cannabinoid receptor 1 (Homo sapiens, UniProt P21554); test: biochemical; type: cell-based, CHO
T2 sequence (P21554 whole entry): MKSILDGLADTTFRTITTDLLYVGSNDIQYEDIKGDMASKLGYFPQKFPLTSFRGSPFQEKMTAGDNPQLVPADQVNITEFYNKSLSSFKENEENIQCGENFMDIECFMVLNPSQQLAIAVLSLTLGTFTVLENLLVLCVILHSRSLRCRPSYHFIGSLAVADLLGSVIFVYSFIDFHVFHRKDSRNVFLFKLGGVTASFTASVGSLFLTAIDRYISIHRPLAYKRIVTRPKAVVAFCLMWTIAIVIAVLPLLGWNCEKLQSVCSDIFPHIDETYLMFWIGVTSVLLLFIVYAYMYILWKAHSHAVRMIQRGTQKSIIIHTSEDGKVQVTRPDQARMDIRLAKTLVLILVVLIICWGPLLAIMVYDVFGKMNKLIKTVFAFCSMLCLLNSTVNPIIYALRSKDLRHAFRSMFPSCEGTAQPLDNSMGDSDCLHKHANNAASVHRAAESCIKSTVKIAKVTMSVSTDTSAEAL

[3] = target: T2, Cannabinoid receptor 1; settings: CHO, at 1 µM
[4] = target: T1, Cannabinoid receptor 2; test: Agonist activity at human CB2 receptor expressed in CHO cells assessed as inhibition of forskolin-stimulated cAMP accumulation using [3H]-cAMP at 1 uM after 5 mins by liquid scintillation counter relative to CP55940; type: functional, cell-based
[5] = system: CHO; test: Selectivity ratio of Ki for human CB1 receptor to Ki for human CB2 receptor expressed in CHO cells; type: cell-based
[6] = target: T1, Cannabinoid receptor 2; test: Agonist activity at human CB2 receptor expressed in CHO cells assessed as inhibition of forskolin-stimulated cAMP accumulation using [3H]-cAMP after 5 mins by liquid scintillation counter; type: functional, cell-based
Method in brief: (§1)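 Intact CHO cells stably expressing the receptor (retrovirally transfected, kept in 0.2 mg/mL G418) were seeded 24 h ahead and preincubated 2 h at 37 °C in HBSS. Cells were lysed hot and cAMP was read by competition with [3H]cAMP for bovine adrenal binding protein, filtered and counted. EC50 came from full concentration-response curves, three independent experiments in duplicate.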

[7] = target: T2, Cannabinoid receptor 1; test: Displacement of [3H]CP55,940 from human CB1 receptor expressed in CHO cells at 10 uM after 2 hrs by liquid scintillation counter; type: cell-based
Method in brief: (§2)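 The screen used CHO cell membranes expressing the human receptor (50 μg protein), [3H]CP55,940 at 0.1 nM final and compound at 10 μM in 50 mM Tris, 3 mM MgCl2, 0.1% BSA, pH 7.4, with 2.5% DMSO final. Incubation was 2 h at room temperature. Nonspecific binding was taken with 10 μM unlabeled CP55,940. Filtration through PEI-soaked GF/C filters was followed by scintillation counting, and the value is % inhibition of binding.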

[8] = target: T1, Cannabinoid receptor 2; test: Displacement of [3H]CP55,940 from human CB2 receptor expressed in CHO cells at 10 uM after 2 hrs by liquid scintillation counter; type: cell-based; method in brief: as §2
[9] = target: T2, Cannabinoid receptor 1; test: Agonist activity at human CB1 receptor expressed in CHO cells assessed as inhibition of forskolin-stimulated cAMP accumulation using [3H]-cAMP after 5 mins by liquid scintillation counter; type: functional, cell-based; method in brief: as §1

T1 sequence (P34972 whole entry): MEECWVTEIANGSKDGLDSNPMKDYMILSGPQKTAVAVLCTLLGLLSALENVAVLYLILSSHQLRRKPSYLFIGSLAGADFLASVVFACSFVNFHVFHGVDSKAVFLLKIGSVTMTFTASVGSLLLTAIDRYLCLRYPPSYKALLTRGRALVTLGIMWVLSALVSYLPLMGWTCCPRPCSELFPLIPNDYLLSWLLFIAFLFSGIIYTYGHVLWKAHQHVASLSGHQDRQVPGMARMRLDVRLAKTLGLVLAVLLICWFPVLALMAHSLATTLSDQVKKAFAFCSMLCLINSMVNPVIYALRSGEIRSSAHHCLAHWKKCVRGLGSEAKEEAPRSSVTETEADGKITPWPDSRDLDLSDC

Structure (SMILES)	Ki [1] [nM]	Ki [2] [nM]	inhibition [3] [%]	inhibition [4] [%]	Ratio Ki [5]	EC50 [6] [nM]	inhibition [7] [%]	inhibition [8] [%]	EC50 [9] [nM]
CCCCCc1cc(O)c2cc(Cc3ccccc3)c(=O)oc2c1	1680	1270	0	0	–	–	–	–	–
CCCCCc1cc(OC)c2cc(Cc3ccccc3)c(=O)oc2c1	267	1920	58	47	7	–	–	–	–
CCCCC1(c2cc(O)c3cc(Cc4ccccc4O)c(=O)oc3c2)CCCCC1	49	4890	0	76	100	179	–	–	–
Cc1ccc(C(C)C)c2cc(Cc3ccccc3O)c(=O)oc12	> 10000	> 10000	–	–	–	–	31	24	–
CCCCCc1cc(O)c2cc(Cc3cccc(O)c3)c(=O)oc2c1	5150	16200	0	0	–	–	–	–	–
CCCCCc1cc(O)c2cc(Cc3ccccc3O)c(=O)oc2c1	4800	9820	109	0	–	–	–	–	–
CCCCCc1cc(OC)c2cc(Cc3cccc(OC)c3)c(=O)oc2c1	143	45	58	93	–	92	–	–	430
CCCCCCC(C)(C)c1cc(O)c2cc(Cc3ccccc3O)c(=O)oc2c1	210	244	0	76	–	54	–	–	–
COc1cccc(Cc2cc3c(OC)cc(Br)cc3oc2=O)c1	2450	> 10000	0	0	–	–	38	–	–
CCCCC1(c2cc(O)c3cc(Cc4ccccc4O)c(=O)oc3c2)CCCC1	68	1580	18	106	–	48	–	–	–
CCCCCc1cc(OC)c2cc(Cc3ccccc3C)c(=O)oc2c1	405	22	0	58	–	213	–	–	–
CCCCCc1cc(O)c2cc(Cc3cccc(C)c3)c(=O)oc2c1	1760	2170	42	10	–	–	–	–	–
CCCCCCC(C)(C)c1cc(OC)c2cc(Cc3ccccc3OC)c(=O)oc2c1	3010	1020	0	30	–	–	–	–	–
CCCCC1(c2cc(OC)c3cc(Cc4ccccc4OC)c(=O)oc3c2)CCCC1	1140	598	110	3	–	–	–	–	–
COc1cccc(Cc2cc3c(OC)cc(CO[Si](c4ccccc4)(c4ccccc4)C(C)(C)C)cc3oc2=O)c1	> 10000	> 10000	–	–	–	–	12	4	–
COc1cccc(Cc2cc3c(OC)cc(CBr)cc3oc2=O)c1	13300	4740	23	0	–	–	–	–	–

Structure (SMILES)	Ki [1] [nM]	Ki [2] [nM]	inhibition [3] [%]	inhibition [4] [%]	Ratio Ki [5]	EC50 [6] [nM]	inhibition [7] [%]	inhibition [8] [%]	EC50 [9] [nM]
CCCCCCC(C)(C)c1cc(O)c2cc(Cc3ccccc3)c(=O)oc2c1	465	2630	84	32	–	–	–	–	–
COc1cccc(Cc2cc3c(OC)cccc3oc2=O)c1	> 10000	21100	0	–	–	–	–	27	–
CCCCCc1cc(O)c2cc(Cc3cccc(Cl)c3)c(=O)oc2c1	2200	6390	70	0	–	–	–	–	–
CCCCCc1cc(OC)c2cc(Cc3cccc(Cl)c3)c(=O)oc2c1	350	637	0	40	–	–	–	–	–
COc1cccc(Cc2cc3c(OC)cc(CO)cc3oc2=O)c1	> 10000	> 10000	–	–	–	–	8	16	–
CCCCC1(c2cc(OC)c3cc(Cc4ccccc4OC)c(=O)oc3c2)CCCCC1	≤ 10000	≤ 10000	–	–	–	–	42	45	–
CCCCCc1cc(OC)c2cc(Cc3cccc(C)c3)c(=O)oc2c1	392	713	0	50	–	–	–	–	–
CCCCCCCC(C)(C)c1cc(OC)c2cc(Cc3ccccc3OC)c(=O)oc2c1	10000	10000	–	–	–	–	51	47	–
CCCCCc1cc(OC)c2cc(Cc3ccccc3Cl)c(=O)oc2c1	185	33	6	47	–	–	–	–	–
CCCCCc1cc(O)c2cc(Cc3ccccc3Cl)c(=O)oc2c1	1940	19100	60	2	–	–	–	–	–
CCCCCCCC(C)(C)c1cc(O)c2cc(Cc3ccccc3O)c(=O)oc2c1	292	1170	0	52	–	–	–	–	–
CCCCCCC(C)(C)c1cc(OC)c2cc(Cc3ccccc3)c(=O)oc2c1	4120	1430	27	0	–	–	–	–	–
Cc1cc(O)c2cc(Cc3ccccc3C)c(=O)oc2c1	> 10000	> 10000	–	–	–	–	34	38	–
Cc1ccc(Cc2cc3c(O)cc(C)cc3oc2=O)cc1	> 10000	> 10000	–	–	–	–	30	23	–
CCCCCc1cc(O)c2cc(Cc3ccccc3C)c(=O)oc2c1	3570	1640	9	12	–	–	–	–	–
CCCCCc1cc(OC)c2cc(Cc3ccccc3OC)c(=O)oc2c1	49	32	93	106	–	14	–	–	56
